In data set [1] the test system is Platelet. The experiment in a line: Antiplatelet activity in mouse platelet rich plasma assessed as inhibition of ADP-induced platelet aggregation at 10 uM by aggregometry. Type of data set: functional, cell-free. A digest of the protocol: (§1)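 Mice anaesthetized with ether and bled by cardiac puncture. Platelet-rich plasma was pooled, split into sub-pools and spiked with compound or vehicle. Aggregation was induced with ADP or collagen and followed on a dual-channel aggregometer. Data given as mean ± SEM, n = 3, compared against vehicle control.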

Data set [2] deals with Plasma. The experiment in a line: Anticoagulant activity in mouse platelet poor plasma assessed as increase in prothrombin time at 10 uM by coagulometry. In kind it is functional, cell-free. A digest of the protocol:
(§2)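 Mice anaesthetized with ether and bled by cardiac puncture. Platelet-poor plasma was pooled, split into sub-pools and spiked with compound or vehicle. Thrombin time, prothrombin time and APTT were run with commercial kits per manufacturer's instructions on a semi-automated coagulometer. Data given as mean ± SEM, n = 3, compared against vehicle control.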

The subject of data set [3] is Platelet. Briefly: Antiplatelet activity in mouse platelet rich plasma assessed as inhibition of collagen-induced platelet aggregation at 10 uM by aggregometry. In kind it is functional, cell-free. A digest of the protocol:
as §1

The subject of data set [4] is Plasma. The experiment in a line: Anticoagulant activity in mouse platelet poor plasma assessed as increase in prothrombin time at 30 uM by coagulometry. Type of data set: functional, cell-free. The method in brief: as §2
In data set [5] the test system is Plasma. Briefly: Anticoagulant activity in mouse platelet poor plasma assessed as increase in activated partial thromboplastin time at 30 uM by coagulometry. In kind it is functional, cell-free. The method in brief: as §2
Data set [6] deals with Mus musculus. Briefly: Ex-vivo antiplatelet activity in mouse platelet rich plasma assessed as inhibition of collagen-induced platelet aggregation at 30 uM/kg, po for 3 days by aggregometry. Type of data set: functional.
Data set [7] concerns Platelet. Briefly: Antiplatelet activity in mouse platelet rich plasma assessed as inhibition of ADP-induced platelet aggregation at 30 uM by aggregometry. Type of data set: functional, cell-free. The method in brief:
as §1

For data set [8], the system named is Mus musculus. The experiment in a line: Ex-vivo anticoagulant activity in mouse platelet poor plasma assessed as increase in thrombin time at 30 uM/kg, po for 3 days by coagulometry. In kind it is functional. The method in brief: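 Mice were dosed orally for three days, then bled by cardiac puncture under ether anaesthesia. Thrombin time was measured in platelet-poor plasma with a commercial kit on a semi-automated coagulometer and compared with vehicle-treated controls.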

For data set [9], the system named is Mus musculus. The experiment in a line: Anti-thrombotic activity in collagen and adrenaline challenged mouse pulmonary thromboembolism model assessed as protection from paralysis or death at 30 uM/kg, po administered 60 mins prior to thrombotic challenge. Type of data set: functional. A digest of the protocol: (§3)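 Mice were dosed orally 60 min before the challenge, alongside a vehicle group. Pulmonary thromboembolism was then induced by tail-vein injection of a collagen plus adrenaline mixture. Groups held ten mice per test agent and five per reference drug or vehicle. The read-out was % protection against hind-limb paralysis or death.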

Data set [10] has as its system Mus musculus. The experiment in a line: Increase of bleeding time in mouse at 30 uM/kg, po administered 60 mins prior to tail incision. Type of data set: ADME, organism-based. The note with it: in vivo, 1 h. The method in brief: (§4)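 Compound, aspirin or vehicle given orally 60 min before cutting the tail 2 mm from the tip, five mice per group. Blood was blotted onto filter paper every 10–15 s until flow stopped. Bleeding time is the interval from incision to cessation.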

Data set [11] deals with Platelet. The experiment in a line: Antiplatelet activity in mouse platelet rich plasma assessed as inhibition of collagen-induced platelet aggregation at 30 uM by aggregometry. Type of data set: functional, cell-free. The method in brief: as §1
The subject of data set [12] is Plasma. The experiment in a line: Anticoagulant activity in mouse platelet poor plasma assessed as increase in thrombin time at 10 uM by coagulometry. In kind it is functional, cell-free. The method in brief: as §2
For data set [13], the system named is Mus musculus. The experiment in a line: Ex-vivo antiplatelet activity in mouse platelet rich plasma assessed as inhibition of ADP-induced platelet aggregation at 30 uM/kg, po for 3 days by aggregometry. Type of data set: functional.
Data set [14] relates to Plasma. Briefly: Anticoagulant activity in mouse platelet poor plasma assessed as increase in thrombin time at 30 uM by coagulometry. Type of data set: functional, cell-free. The method in brief: as §2
Data set [15] deals with Plasma. The experiment in a line: Anticoagulant activity in mouse platelet poor plasma assessed as increase in activated partial thromboplastin time at 10 uM by coagulometry. Type of data set: functional, cell-free. The method in brief: as §2
Data set [16] deals with Platelet. Briefly: Antiplatelet activity in mouse platelet rich plasma assessed as inhibition of ADP-induced platelet aggregation at 100 uM by aggregometry. Type of data set: functional, cell-free. The method in brief:
as §1

For data set [17], the system named is Platelet. The experiment in a line: Antiplatelet activity in mouse platelet rich plasma assessed as inhibition of collagen-induced platelet aggregation at 100 uM by aggregometry. Type of data set: functional, cell-free. A digest of the protocol:
as §1

The test system of data set [18] is Mus musculus. The experiment in a line: Anti-thrombotic activity in collagen and adrenaline challenged mouse pulmonary thromboembolism model assessed as protection from paralysis or death at 30 mg/kg, po administered 60 mins prior thrombotic challenge. Type of data set: functional. A digest of the protocol: as §3
Data set [19] relates to Mus musculus. Briefly: Increase of bleeding time in mouse at 30 mg/kg, po administered 60 mins prior to tail incision. Also on record: dose 30 mg/kg, route oral. In kind it is ADME, organism-based. The note with it: in vivo, 1 h. The method in brief:
as §4

Active and inactive are the calls of the source. The rule behind the calls is not given here.

For the molecule `Cc1cc(=O)oc2c1ccc1c(OCC(=O)NC(C)(C)C)cccc12`, the inhibition result in [1] and in data set [3] was “inactive” in each case. Besides, the result in data set [2], in data set [4], in [5], in data set [12] and in data set [15] was inactive. In addition, the entries for the “inhibition (INH)” value in data set [6] and in [13] were 90% and 38%, respectively. Besides, the inhibition result in data set [7] and in data set [11] was “Active” throughout. Moreover, the results for the Activity in data set [8], in data set [9] and in data set [10] were 74%, 40% and 96.5%, respectively. For the same molecule, the result in data set [14] was Active.
Consider `Cc1cc(=O)oc2c1ccc1c(OCC(=O)N3CCCCC3)cccc12`, for which the Activity in [9] is listed as 30%; in [10], 58.5%.
Regarding `COc1ccc(CNC(=O)COc2cccc3c2ccc2c(C)cc(=O)oc23)cc1`, the Activity was found to be 10% in data set [9] and 8.2% in data set [10].
In the case of `Cc1cc(=O)oc2c1ccc1c(OCC(=O)NC3CCCCC3)cccc12`, the results for the Activity in [9] and in data set [10] were 10% and 0%, respectively.
In the case of `Cc1cc(=O)oc2c1ccc1c(OCC(=O)NC(C)C)cccc12`, the Activity is recorded as 10% in data set [9] and 66.5% in data set [10].
`CC(=O)Oc1ccccc1C(=O)O` [ASPIRIN]: the inhibition entry in [16] and in [17] was “Active” throughout. Further, the Activity in [18] came to 37%; in [19], 100%.
For the molecule `Cc1cc(=O)oc2c1ccc1c(OCC(=O)N3CCOCC3)cccc12`, the Activity in data set [9] was 30%; in data set [10], 66.8%.
On to `Cc1cc(=O)oc2c1ccc1c(OCC(=O)N3CCN(C)CC3)cccc12`, for which the Activity in data set [9] was 10%; in [10], 8.5%.
Consider `Cc1cc(=O)oc2c1ccc1c(OCC(=O)NCCCO)cccc12`, for which the inhibition result in data set [1] and in [3] was “inactive” in each case. The outcome in data set [2], in data set [4], in [5], in data set [12] and in data set [15] was inactive. For the same molecule, the inhibition entry in [7] and in data set [11] was “Active” each time. Also, the Activity came out at 45% in [9] and 112.5% in data set [10]. Further, the result in data set [14] was Active.
As to `COc1cc(NC(=O)COc2cccc3c2ccc2c(C)cc(=O)oc23)cc(OC)c1OC`, the Activity in data set [9] amounted to 20%; in [10], 41.7%.
As to `CCCNC(=O)COc1cccc2c1ccc1c(C)cc(=O)oc12`, the inhibition result in data set [1] and in [3] was “inactive” throughout. The outcome in data set [2], in [4], in data set [5], in data set [12] and in data set [15] was inactive. Further, the inhibition result in data set [7] and in [11] was “Active” in each case. Also, the Activity in data set [9] amounted to 40%; in [10] it was 91.5%. Also, in data set [14], the outcome was Active.
For `Cc1cc(=O)oc2c1ccc1c(OCC(=O)Nc3cccc(C(=O)O)c3)cccc12`, the Activity in data set [9] is recorded as less than 10%; in data set [10] it was 8.5%.
Molecule `Cc1ccc(CNC(=O)COc2cccc3c2ccc2c(C)cc(=O)oc23)cc1C` yielded an Activity in [10] of 58.5%.
As for `Cc1cc(=O)oc2c1ccc1c(OCC(=O)NCc3ccccc3)cccc12`, the values for the Activity in data set [9] and in [10] were 10% and 8.5%, respectively.
Turning to `Cc1cc(=O)oc2c1ccc1c(OCC(=O)Nc3ccc(S(N)(=O)=O)cc3)cccc12`, the Activity in [9] was less than 10%; in data set [10], 16.5%.

The record behind these values is ChEMBL document CHEMBL2016548, “Synthesis and evaluation of anti-thrombotic activity of benzocoumarin amide derivatives” (Bioorg Med Chem Lett, 2012).
